Assay results: ChEMBL document CHEMBL4118188, “A small diversity library of α-methyl amide analogs of sulindac for probing anticancer structure-activity relationships” (Bioorg Med Chem Lett, 2018); call rule not given here

How the values were obtained:
HT-29 = test: Growth inhibition of human HT-29 cells measured after 72 hrs by Celltiter-Glo reagent based assay; assay type: functional; conditions: HT-29, 72 h
PC-3 = test: Growth inhibition of human PC3 cells measured after 72 hrs by Celltiter-Glo reagent based assay; assay type: functional; conditions: PC-3, 72 h
MDA-MB-231 = test: Growth inhibition of human MDA-MB-231 cells measured after 96 hrs by Celltiter-Glo reagent based assay; assay type: functional; conditions: MDA-MB-231, 96 h
[1] = Growth inhibition of mouse CPC300 cells measured after 72 hrs by Celltiter-Glo reagent based assay; assay type: functional
How it was run: (§1)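 Cell line sources: Raji is a Burkitt's lymphoma line (FAB L3); Jurkat E6-1 is an acute T-cell leukemia line; REH is a patient-derived precursor B-cell ALL line expressing only wild-type MLL and wild-type AF4; 697 was established from bone marrow of children with relapsed ALL; CPC300 derives from a mouse model of choroid plexus carcinoma.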

[2] = Growth inhibition of human NALM16 cells measured after 72 hrs by Celltiter-Glo reagent based assay; assay type: functional
Jurkat E6.1 = test: Growth inhibition of human Jurkat E6-1 cells measured after 72 hrs by Celltiter-Glo reagent based assay; assay type: functional, cell-based; how it was run: as §1
REH = test: Growth inhibition of human REH cells measured after 72 hrs by CellTiter-Glo reagent based assay; assay type: functional, cell-based; how it was run: as §1
697 = test: Growth inhibition of human 697 cells after 72 hrs by CellTiter-Glo reagent based assay; assay type: functional, cell-based; how it was run: as §1
BJ = test: Growth inhibition of human BJ cells after 72 hrs by CellTiter-Glo reagent based assay; assay type: cell-based
Raji = test: Growth inhibition of human Raji cells measured after 72 hrs by Celltiter-Glo reagent based assay; assay type: functional, cell-based; how it was run: as §1
[3] = Homo sapiens, REH, 72 h, read-out: EC50
[4] = Homo sapiens, Raji, 72 h, read-out: EC50
[5] = Homo sapiens, NALM16, 72 h, read-out: EC50
[6] = Homo sapiens, Jurkat E6.1, 72 h, read-out: EC50
[7] = Homo sapiens, 697, 72 h, read-out: EC50

Structure (SMILES)	CC50 (HT-29) [µM]	CC50 (PC-3) [µM]	CC50 (MDA-MB-231) [µM]	EC50 [1]	EC50 [2]	EC50 (Jurkat E6.1; jurkat e6.1)	EC50 (REH; [3]) [µM]	EC50 697; 697	EC50 (BJ) [µM]	EC50 (Raji; [4]) [µM]	EC50 (Raji; raji)	EC50 [2, 5] [µM]	EC50 (REH; reh)	EC50 (Jurkat E6.1; [6]) [µM]	EC50 697; [7] [µM]
CSc1ccc(/C=C2/C(C)=C(C(C)C(=O)N3CCC[C@H]3CN3CCCC3)c3cc(F)ccc32)cc1 (stereo partly drawn)	0.84	3.93	3.57	Not Active	Not Active	Not Active	11	Not Active	> 7.57	–	–	–	–	–	–
CSc1ccc(/C=C2/C(C)=C(C(C)C(=O)NCCN3CCNCC3)c3cc(F)ccc32)cc1 (stereo not drawn)	2.22	5.91	5.32	Not Active	Not Active	Not Active	26	Not Active	> 7.57	45	–	–	–	–	–
CSc1ccc(/C=C2/C(C)=C(C(C)C(=O)N(C)CCCN(C)C)c3cc(F)ccc32)cc1 (stereo not drawn)	2.12	5.5	4.11	Not Active	Not Active	Not Active	38	Not Active	> 7.57	–	Not Active	–	–	–	–
CSc1ccc(/C=C2/C(C)=C(C(C)C(=O)N3CCN(CCN(C)C)CC3)c3cc(F)ccc32)cc1 (stereo not drawn)	2.02	5.98	3.77	Not Active	–	Not Active	–	Not Active	> 7.57	–	Not Active	2.1	Not Active	–	–
CCN(CC)CCCNC(=O)C(C)C1=C(C)/C(=C/c2ccc(SC)cc2)c2ccc(F)cc21 (stereo not drawn)	2.17	6.13	4.23	Not Active	Not Active	Not Active	–	Not Active	> 7.57	–	Not Active	–	Not Active	–	–
COc1cc(/C=C2/C(C)=C(C(C)C(=O)NCc3ccccc3)c3cc(F)ccc32)cc(OC)c1OC (stereo not drawn)	2.77	4.92	3.81	Not Active	–	–	7	–	> 7.57	13	–	8	–	7.7	6.1
CCN(CC)CCNC(=O)C(C)C1=C(C)/C(=C/c2ccc(SC)cc2)c2ccc(F)cc21 (stereo not drawn)	2.03	6.21	5.38	Not Active	Not Active	Not Active	14	Not Active	> 7.57	–	Not Active	–	–	–	–
CSc1ccc(/C=C2/C(C)=C(C(C)C(=O)N(CCNC(C)C)C(C)C)c3cc(F)ccc32)cc1 (stereo not drawn)	1.5	3.91	3.83	Not Active	Not Active	Not Active	–	Not Active	> 7.57	–	Not Active	–	Not Active	–	–
CCN(CCN(C)C)C(=O)C(C)C1=C(C)/C(=C/c2ccc(SC)cc2)c2ccc(F)cc21 (stereo not drawn)	1.13	3.54	3.18	Not Active	Not Active	Not Active	10	Not Active	> 7.57	< 0.00038	–	–	–	–	–
CSc1ccc(/C=C2/C(C)=C(C(C)C(=O)NCCN3CCCC3)c3cc(F)ccc32)cc1 (stereo not drawn)	2.03	5.68	5	Not Active	Not Active	–	76	–	> 7.57	–	Not Active	–	–	76	76
CNCCCN(C)C(=O)C(C)C1=C(C)/C(=C/c2ccc([S+](C)[O-])cc2)c2ccc(F)cc21 (stereo not drawn)	10.5	33.7	36.8	–	–	–	–	–	–	–	–	–	–	–	–
CSc1ccc(/C=C2/C(C)=C(C(C)C(=O)N(C)CCN(C)C)c3cc(F)ccc32)cc1 (stereo not drawn)	1.43	5.55	3.66	–	–	–	–	–	–	–	–	–	–	–	–
CCN1CCC[C@H]1CNC(=O)C(C)C1=C(C)/C(=C/c2ccc([S+](C)[O-])cc2)c2ccc(F)cc21 (stereo partly drawn)	9.35	41.5	24.9	–	–	–	–	–	–	–	–	–	–	–	–
CSc1ccc(/C=C2/C(C)=C(C(C)C(=O)NCCN(C)C)c3cc(F)ccc32)cc1 (stereo not drawn)	1.8	5.07	3.88	Not Active	–	Not Active	–	Not Active	> 7.57	–	Not Active	76	Not Active	–	–
CC1=C(C(C)C(=O)NCCN(C)C)c2cc(F)ccc2/C1=C\c1ccc([S+](C)[O-])cc1 (stereo not drawn)	12.7	> 50	> 50	–	–	–	–	–	–	–	–	–	–	–	–
CSc1ccc(/C=C2/C(C)=C(C(C)C(=O)N3CCN(c4ccncc4)CC3)c3cc(F)ccc32)cc1 (stereo not drawn)	2.2	4.68	3.95	Not Active	Not Active	Not Active	–	–	> 7.57	–	Not Active	–	Not Active	–	76
CSc1ccc(/C=C2/C(C)=C(C(C)C(=O)N(CCCNC(C)C)C(C)C)c3cc(F)ccc32)cc1 (stereo not drawn)	1.26	3.18	2.91	Not Active	–	Not Active	–	Not Active	> 7.57	–	Not Active	1.5	Not Active	–	–
CSc1ccc(/C=C2/C(C)=C(CC(=O)NCCN(C)C)c3cc(F)ccc32)cc1	0.65	3.12	2.67	–	–	–	–	–	–	–	–	–	–	–	–
CC1=C(C(C)C(=O)N2CCC[C@H]2CN2CCCC2)c2cc(F)ccc2/C1=C\c1ccc([S+](C)[O-])cc1 (stereo partly drawn)	7.82	24.4	32	–	–	–	–	–	–	–	–	–	–	–	–
CCN(CC)CCNC(=O)C(C)C1=C(C)/C(=C/c2ccc([S+](C)[O-])cc2)c2ccc(F)cc21 (stereo not drawn)	11.1	40	36.6	–	–	–	–	–	–	–	–	–	–	–	–
CCNCCN(CC)C(=O)C(C)C1=C(C)/C(=C/c2ccc(SC)cc2)c2ccc(F)cc21 (stereo not drawn)	1.3	3.26	2.51	–	–	–	–	–	–	–	–	–	–	–	–
